In article PMC4793151 (Cell host & microbe, 2016):

Key:
[1] = molecular target: T1, BabA CBD of Alaskan strain A730 (Helicobacter pylori, UniProt O52269); experiment: Monovalent binding affinity; conditions: for Kd: A730
T1 sequence (O52269 45-480): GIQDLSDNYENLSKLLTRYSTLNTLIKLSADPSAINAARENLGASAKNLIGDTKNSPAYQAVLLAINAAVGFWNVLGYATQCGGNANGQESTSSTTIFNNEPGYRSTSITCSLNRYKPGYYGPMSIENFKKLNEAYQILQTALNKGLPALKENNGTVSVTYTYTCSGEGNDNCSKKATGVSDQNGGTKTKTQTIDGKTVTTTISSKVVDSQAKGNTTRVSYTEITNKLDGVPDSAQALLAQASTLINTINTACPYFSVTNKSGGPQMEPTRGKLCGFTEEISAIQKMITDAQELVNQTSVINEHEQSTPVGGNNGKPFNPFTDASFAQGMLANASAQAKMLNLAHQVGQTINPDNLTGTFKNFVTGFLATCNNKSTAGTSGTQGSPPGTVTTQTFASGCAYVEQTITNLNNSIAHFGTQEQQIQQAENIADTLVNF
Procedure, shortened: (§1)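 BabA adhesin domain isoforms from strains A730 and P436, plus the strain 17875 reference domain, were expressed recombinantly in E. coli as outer-membrane- or periplasm-targeted proteins and purified by His-tag affinity. In vitro binding was measured by isothermal titration calorimetry: injection heats were integrated into a normalized binding isotherm.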

BabA^AD;DL1-S831 [2] = experiment: ITC of BabA^AD; type: binding, Helicobacter pylori
[3] = system: H. pylori strain 17875/Leb; experiment: RIA of 125I-labeled Le^b binding to bacterial cells exposed to reducing agent; type: cell-based, Helicobacter pylori; conditions: 20 mg/mL NAC
[4] = system: human gastric mucosa sections; experiment: Pretreatment of gastric sections; type: cell-based; conditions: up to 200 mg/mL NAC
Procedure, shortened: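 Human gastric mucosa sections were preincubated with N-acetylcysteine in SIA blocking buffer (0, 10, 20, 100, 200 mg/mL) for 2 hr at room temperature, then washed three times in PBS-Tween. FITC-labeled H. pylori 17875/Leb was applied for 2 hr and unbound cells were washed off with PBS-Tween. Bacterial binding was quantified digitally by microscopy.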

[5] = system: FITC labeled H. pylori strain 17875/Leb; experiment: In vitro inhibition of H. pylori adherence to human gastric mucosa sections; type: cell-based, Helicobacter pylori
Procedure, shortened: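 FITC-labeled bacterial suspensions were mixed with N-acetylcysteine dilutions in SIA blocking buffer (0, 10, 20, 100 mg/mL) and incubated 1 hr at 37°C. They were then applied to human gastric mucosa tissue sections for 2 hr. Unbound cells were removed with PBS-Tween, and adherent bacteria were quantified digitally by microscopy relative to bacteria without NAC.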

[6] = system: FITC labeled H. pylori strain 17875/Leb; experiment: In vitro detachment of adherent H. pylori from human gastric mucosa sections; type: cell-based, Helicobacter pylori
Procedure, shortened: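 Human gastric mucosa tissue sections were first given FITC-labeled bacteria with no NAC for 2 hr, then washed in PBS-Tween. Bound bacteria were then exposed to N-acetylcysteine dilutions in SIA blocking buffer (10, 20, 100, 200 mg/mL) for 1 hr at 37°C. Slides were washed again in PBS-Tween and remaining adherent bacteria were quantified digitally by microscopy.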

[7] = molecular target: T2, BabA^AD CL2 disulfide bond (Helicobacter pylori, UniProt O52269); experiment: Quantitative MS of tryptic digests: CL2 disulfide reduction; type: biochemical
T2 sequence (O52269 45-480): T1 sequence (O52269 45-480)

H. pylori = H. pylori infection of Le^b-expressing transgenic mice; type: in vivo; conditions: 2 week, 40 mg/day/animal in drinking water
BabA^AD;DL1-S831 [8] = experiment: SPR competition of BabA^AD; type: binding, Helicobacter pylori; conditions: 2-fold dilution series from 5 mM to 1 μM
BabA = conditions: ref Borén et al., 1993; cited from earlier work
full-length BabA = molecular target: T3, full-length BabA (Helicobacter pylori, UniProt O52269); experiment: SPR of full-length BabA on Le^b-coated chip; type: binding
T3 sequence (O52269 21-741): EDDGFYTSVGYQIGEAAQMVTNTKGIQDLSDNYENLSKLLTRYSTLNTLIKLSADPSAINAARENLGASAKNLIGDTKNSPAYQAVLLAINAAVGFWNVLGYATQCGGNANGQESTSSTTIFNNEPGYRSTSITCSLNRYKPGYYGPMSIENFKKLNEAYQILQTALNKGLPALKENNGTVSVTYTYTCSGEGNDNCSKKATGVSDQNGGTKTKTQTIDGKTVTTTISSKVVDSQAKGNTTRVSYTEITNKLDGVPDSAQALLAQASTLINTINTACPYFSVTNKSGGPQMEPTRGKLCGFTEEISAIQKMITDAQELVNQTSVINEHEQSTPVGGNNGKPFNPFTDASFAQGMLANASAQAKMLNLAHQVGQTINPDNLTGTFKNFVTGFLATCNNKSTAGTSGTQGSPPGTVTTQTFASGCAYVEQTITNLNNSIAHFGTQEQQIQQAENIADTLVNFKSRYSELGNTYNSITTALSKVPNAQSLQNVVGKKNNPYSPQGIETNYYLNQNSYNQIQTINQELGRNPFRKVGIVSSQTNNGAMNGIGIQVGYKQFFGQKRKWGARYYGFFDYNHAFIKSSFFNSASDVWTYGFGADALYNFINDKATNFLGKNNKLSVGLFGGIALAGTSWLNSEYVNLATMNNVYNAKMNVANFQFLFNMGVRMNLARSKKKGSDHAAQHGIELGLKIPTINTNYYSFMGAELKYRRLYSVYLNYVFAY
Procedure, shortened: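 Surface plasmon resonance on a chip carrying immobilized Leb. Full-length BabA was flowed over it at 500, 250, 125, 62.5, 31.3 and 15.7 nM. Raw sensorgrams were fitted to binding curves to derive Kd, the association rate constant ka and the dissociation rate constant kd, each reported with a ± spread.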

[9] = system: BabA CBD of Peruvian strain P436; experiment: Monovalent binding affinity; set-up: species or system Helicobacter pylori; conditions: P436 versus 17875 BabA
Procedure, shortened: as §1

[10] = system: H. pylori clinical isolates; experiment: RIA of Le^b binding of clinical isolates preincubated with DTT; type: cell-based; conditions: Helicobacter pylori, read-out: EC50, DTT-susceptibility of Le^b-binding
[11] = molecular target: T4, strain 17875 BabA adhesin domain (BabA^AD), residues 25-460 (Helicobacter pylori strain 17875, strain); experiment: crystal structure
T4 chain: T1 sequence (O52269 45-480)

CC(=O)N[C@H]1[C@H](O[C@H]2[C@@H](O)[C@@H](CO)O[C@@H](O[C@H]3[C@H](O)[C@@H](O)C(O)O[C@@H]3CO)[C@@H]2O)O[C@H](CO)[C@@H](O[C@@H]2O[C@@H](C)[C@@H](O)[C@@H](O)[C@@H]2O)[C@@H]1O[C@@H]1O[C@H](CO)[C@H](O)[C@H](O[C@H]2O[C@H](CO)[C@H](O)[C@H](O)[C@H]2O)[C@H]1O[C@@H]1O[C@@H](C)[C@@H](O)[C@@H](O)[C@@H]1O (stereo partly shown) [BLe^b7]
Kd [1]: 93 µM
ITC binding (BabA^AD;DL1-S831 [2]; titration): no binding heat signal

CC(=O)N[C@@H](CS)C(=O)O [NAC, N-acetyl-L-cysteine]
BabA-Le^b binding after incubation of bacteria [3]: inactivated
effect of section pretreatment on bacterial binding [4]: did not affect bacterial binding
adherent bacteria ([5]; 10 mg/mL NAC preincubation): 14%
adherent bacteria ([5]; 20 mg/mL NAC preincubation): less than 5%
inhibition of bacterial adherence ([5]; 20 mg/mL NAC, bacteria preincubated): almost eliminated
inhibition at 10000 µg/mL ([5]; Helicobacter pylori, read-out: inhibition of bacterial adherence): 86%
bacterial detachment ([6]; 10 mg/mL NAC on sections with bound bacteria): undetectable
bacterial detachment ([6]; 20 mg/mL NAC on sections with bound bacteria): 50%
bacterial detachment ([6]; 200 mg/mL NAC on sections with bound bacteria): over 90%
EC50 [7]: 55100 µM
fold lower neutrophil recruitment to the gastric mucosa (H. pylori): 13 fold
fold reduction in H. pylori epithelial adherence (H. pylori): 2 fold

Le^b hexasaccharide
suppression of binding to Le^b-coated SPR chip by soluble glycan (BabA^AD;DL1-S831 [8]): suppressed
fold stronger binding to Le^b versus type 1 H neoglycoconjugates (BabA): about 2 fold
association rate constant ka (full-length BabA): 610000 ± 140000 M⁻¹ s⁻¹
Kd (full-length BabA; full-length protein): 0.00039 µM
fold loss in monovalent binding affinity ([1]; A730 versus 17875 BabA): ~20 fold
Le^b binding of S831 DL1 graft (BabA^AD;DL1-S831 [2]; Figures 7B and S7A): active
fold loss in monovalent binding affinity [9]: ~15 fold

O[C@@H](CS)[C@@H](O)CS (racemic) [DTT, dithiothreitol]
EC50 [10]: 2000 to 10000 µM

CC(=O)N[C@H]1[C@@H](O[C@H]2[C@@H](O)[C@@H](CO)O[C@@H](O[C@H]3[C@H](O)[C@@H](CO)O[C@@H](O[C@H]4[C@@H](O)[C@@H](CO)O[C@@H](O[C@H]5[C@H](O)[C@@H](O)C(O)O[C@@H]5CO)[C@@H]4O)[C@@H]3NC(C)=O)[C@@H]2O[C@@H]2O[C@@H](C)[C@@H](O)[C@@H](O)[C@@H]2O)O[C@H](CO)[C@H](O)[C@@H]1O (stereo partly shown) [A6-1, A type 1 hexasaccharide]
Kd [1]: 305 µM

B1: Nb-ER19 (VHH)
VHH: QVQLQESGGGLVQPGGSLRLSCAASGSIFSGNVMGWYRQAPGKLREWVAAITPQGVPNYADSVKGRFTISRDNAKNMLYLQMSSLKPEDTALYYCNRLPNYRSWGQGTQVTVSS
binding result [11]: binds

B2: Nb-ER14 (VHH)
VHH: QVQLQESGGGLVQPGGSLRLSCAASGSIYSLIAMGWYRQAPGKEHELVATISSGSTTYYADSVKGRFTISRDNAKNTLYLQMNSLKPEDTAMYYCAAYSDRLTDCSNCEADYWGQGTQVTVS
binding result [11]: binds
